IC50 data for 30 molecules are collected here from ChEMBL document CHEMBL1795318, “Development of tetrahydroisoquinoline-based hydroxamic acid derivatives: potent histone deacetylase inhibitors with marked in vitro and in vivo antitumor activities” (J Med Chem, 2011).

Bounds are passed on as bounds.

Test [1] has as its target T1, Histone deacetylase 8 (Homo sapiens, UniProt Q9BY41).
T1 sequence (Q9BY41 whole entry): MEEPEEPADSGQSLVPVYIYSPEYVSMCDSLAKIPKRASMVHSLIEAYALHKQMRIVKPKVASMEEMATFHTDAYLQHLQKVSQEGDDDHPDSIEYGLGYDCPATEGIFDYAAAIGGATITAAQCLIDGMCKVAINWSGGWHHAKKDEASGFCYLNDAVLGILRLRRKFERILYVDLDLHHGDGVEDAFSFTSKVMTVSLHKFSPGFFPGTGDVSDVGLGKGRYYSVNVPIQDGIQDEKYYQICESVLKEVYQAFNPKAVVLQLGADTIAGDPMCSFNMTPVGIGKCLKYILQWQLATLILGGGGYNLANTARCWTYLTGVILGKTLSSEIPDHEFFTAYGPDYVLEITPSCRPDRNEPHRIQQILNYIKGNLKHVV
The test is described as follows: Inhibition of HDAC8 after 30 mins by fluorescence microplate reader. Summed up:
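HDAC8 mixed with compound at various concentrations, fluorogenic substrate added, 37 °C for 30 min; stopped with developer containing trypsin and TSA. Fluorescence read after 20 min (ex 390/em 460 nm); inhibition relative to control wells, IC50 by regression of concentration/inhibition data; mean ± SD of at least three determinations.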

Test [2] relates to MDA-MB-231. Put plainly: Cytotoxicity against human MDA-MB-231 cells after 48 hrs by MTT assay. It counts as functional, cell-based. To be noted: MDA-MB-231, 48 h. (In general: Formazan colour is commonly taken as a measure of viable cells.)
Test [3] relates to A549. The test is described as follows: Cytotoxicity against human A549 cells after 48 hrs by MTT assay. It counts as functional, cell-based. To be noted: A549, 48 h. Summed up:
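Cells kept in RPMI1640 with 10% FBS, 37 °C, 5% CO₂; seeded day before dosing, grown ≥4 h, treated with a concentration series for 48 h. MTT 0.5% solution added, 4 h further; formazan dissolved in DMSO 15 min, absorbance at 570 nm. Mean of three experiments.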

Test [4] deals with Histone deacetylase. Put plainly: Inhibition of HDAC in human HeLa cell nuclear extract after 30 mins by fluorescence microplate reader. It counts as protein assay.
For test [5], the target named is T2, Protein deacetylase HDAC6 (Homo sapiens, UniProt Q9UBN7).
T2 sequence (Q9UBN7 whole entry): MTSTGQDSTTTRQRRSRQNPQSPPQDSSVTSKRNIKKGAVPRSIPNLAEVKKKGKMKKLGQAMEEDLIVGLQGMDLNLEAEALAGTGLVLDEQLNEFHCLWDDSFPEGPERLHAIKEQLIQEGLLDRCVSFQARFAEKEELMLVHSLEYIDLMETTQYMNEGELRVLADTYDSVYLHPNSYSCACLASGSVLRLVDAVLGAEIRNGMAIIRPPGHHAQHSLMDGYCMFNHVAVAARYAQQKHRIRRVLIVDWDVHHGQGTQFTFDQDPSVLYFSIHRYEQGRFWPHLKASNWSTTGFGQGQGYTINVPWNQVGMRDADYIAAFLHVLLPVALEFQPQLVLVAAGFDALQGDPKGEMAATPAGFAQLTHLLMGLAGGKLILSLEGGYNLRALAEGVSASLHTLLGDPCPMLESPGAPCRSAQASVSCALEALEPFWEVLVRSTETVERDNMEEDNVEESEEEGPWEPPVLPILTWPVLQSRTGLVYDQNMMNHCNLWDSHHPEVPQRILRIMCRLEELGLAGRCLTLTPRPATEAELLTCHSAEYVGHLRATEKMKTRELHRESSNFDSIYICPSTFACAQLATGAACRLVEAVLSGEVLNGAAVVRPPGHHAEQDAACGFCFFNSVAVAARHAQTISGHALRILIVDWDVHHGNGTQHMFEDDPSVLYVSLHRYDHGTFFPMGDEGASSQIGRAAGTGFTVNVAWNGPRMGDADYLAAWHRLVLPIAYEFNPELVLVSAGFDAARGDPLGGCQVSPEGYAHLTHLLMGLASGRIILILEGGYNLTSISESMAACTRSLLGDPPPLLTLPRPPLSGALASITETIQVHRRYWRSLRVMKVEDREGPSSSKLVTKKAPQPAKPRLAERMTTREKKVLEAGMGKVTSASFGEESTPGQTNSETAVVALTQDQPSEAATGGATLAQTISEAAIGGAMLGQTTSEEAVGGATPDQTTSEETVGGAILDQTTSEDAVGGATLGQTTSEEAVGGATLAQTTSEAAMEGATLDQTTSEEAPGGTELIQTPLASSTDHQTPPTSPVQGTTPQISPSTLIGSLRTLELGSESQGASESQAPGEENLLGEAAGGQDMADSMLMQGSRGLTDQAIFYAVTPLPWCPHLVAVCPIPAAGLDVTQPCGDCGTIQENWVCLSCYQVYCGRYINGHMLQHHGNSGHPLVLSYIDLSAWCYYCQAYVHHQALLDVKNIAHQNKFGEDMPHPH
Put plainly: Inhibition of HDAC6 in human HeLa cell nuclear extract after 30 mins by fluorescence microplate reader.

For test [6], the system named is K562. Put plainly: Cytotoxicity against human K562 cells after 48 hrs by MTT assay. It counts as functional, cell-based. The settings on record: K562, 48 h.
For test [7], the system named is NB-4. Put plainly: Cytotoxicity against human NB4 cells after 48 hrs by MTT assay. It is filed as functional, cell-based. To be noted: NB-4, 48 h.
Test [8] relates to HeLa. Put plainly: Cytotoxicity against human HeLa cells after 48 hrs by MTT assay. It counts as functional, cell-based.
The test system of test [9] is HL-60. Put plainly: Cytotoxicity against human HL60 cells after 48 hrs by MTT assay. It is filed as functional, cell-based. The settings on record: HL-60, 48 h.

Usually IC50 stands for the midpoint of a concentration-inhibition curve. For the molecule `COc1ccc(NC(=O)[C@@H]2Cc3ccc(OCC(=O)NO)cc3CN2C(=O)CN)cc1`, the IC50 in [1] was determined as 2.14 µM.
Take `COc1ccc(NC(=O)[C@@H]2Cc3ccc(OCC(=O)NO)cc3CN2CCCc2ccccc2)cc1`: half-maximal inhibition in [1] (IC50) was put at 1.72 µM.
On the same count and under the same terms, under `COc1ccc(NC(=O)[C@@H]2Cc3ccc(OCC(=O)NO)cc3CN2C(=O)[C@@H](N)Cc2ccc(O)cc2)cc1` stands 0.634 µM.
As to `COc1ccc(NC(=O)[C@@H]2Cc3ccc(OCC(=O)NO)cc3CN2C(=O)CNC(=O)OC(C)(C)C)cc1`, 0.514 µM corresponded to half-maximal inhibition in test [1] (IC50).
As to `COc1ccc(NC(=O)[C@@H]2Cc3ccc(OCC(=O)NO)cc3CN2C(=O)[C@H](Cc2ccccc2)NC(=O)OC(C)(C)C)cc1`, the figures for the IC50 in test [1], in [2] and in test [3] were 0.103 µM, 1.29 µM and 12.7 µM, respectively.
With `COc1ccc(NC(=O)[C@@H]2Cc3ccc(OCC(=O)NO)cc3CN2C(=O)[C@@H](N)Cc2ccccc2)cc1`, the IC50 in [1] came out at 0.368 µM.
In the case of `COc1ccc(NC(=O)[C@@H]2Cc3ccc(OCC(=O)NO)cc3CN2C(=O)[C@@H](NC(=O)OC(C)(C)C)C(C)C)cc1`, the IC50 was determined as 0.104 µM in test [1], 1.58 µM in [2] and 0.84 µM in test [3].
Turning to `CC[C@H](C)[C@H](NC(=O)C1CCNCC1)C(=O)N1Cc2cc(OCC(=O)NO)ccc2C[C@H]1C(=O)Nc1ccc(OC)cc1.Cl`, the IC50 is 0.071 µM in test [4]; 0.169 µM in test [5]; 1.44 µM in test [1]; 51.7 µM in test [6]; over 200 µM in [7]; 102 µM in [8].
The molecule `COc1ccc(NC(=O)[C@@H]2Cc3ccc(OCC(=O)NO)cc3CN2C(=O)[C@@H]2CCCN2C(=O)OC(C)(C)C)cc1` had an IC50 in test [1] of 0.212 µM.
With `COc1ccc(NC(=O)[C@@H]2Cc3ccc(OCC(=O)NO)cc3CN2C(=O)[C@H](CC(C)C)NC(=O)OC(C)(C)C)cc1`, in test [1], the half-maximal inhibitory concentration (IC50) is 0.163 µM.
`COc1ccc(NC(=O)[C@@H]2Cc3ccc(OCC(=O)NO)cc3CN2C(=O)Cc2ccccc2)cc1`: the IC50 in test [1] was determined as 0.141 µM; in test [2], 4.45 µM; in test [3], 117 µM.
On to `CC[C@H](C)[C@H](NC(=O)[C@@H](N)C(C)C)C(=O)N1Cc2cc(OCC(=O)NO)ccc2C[C@H]1C(=O)Nc1ccc(OC)cc1.Cl`, for which the IC50 in test [4] worked out at 0.073 µM; in test [5], 0.163 µM; in test [1], 0.068 µM; in test [6], 20.4 µM; in test [7], 69.9 µM; in [8], 118 µM.
In turn, `O=C(COc1ccc2c(c1)CN(C(=O)CCc1ccccc1)[C@H](C(=O)NCCc1ccccc1)C2)NO` had an IC50 in [1] of 0.692 µM.
As for `COc1ccc(NC(=O)[C@@H]2Cc3ccc(OCC(=O)NO)cc3CN2C(=O)[C@H](C)NC(=O)OC(C)(C)C)cc1`, in test [1], the IC50 turned out to be 0.182 µM.
The same measure, in the same setting: under `COc1ccc(NC(=O)[C@@H]2Cc3ccc(OCC(=O)NO)cc3CN2Cc2ccccc2)cc1` stands 1.92 µM; under `COc1ccc(NC(=O)[C@@H]2Cc3ccc(OCC(=O)NO)cc3CN2CCc2ccccc2)cc1`, 1.02 µM.
Consider `COc1ccc(NC(=O)[C@@H]2Cc3ccc(OCC(=O)NO)cc3CN2C(=O)CCc2ccccc2)cc1`, for which the IC50 in test [1] was found to be 0.502 µM; in [2] it was 1.52 µM; in test [3], 4.8 µM.
`CC[C@H](C)[C@H](N)C(=O)N1Cc2cc(OCC(=O)NO)ccc2C[C@H]1C(=O)Nc1ccc(OC)cc1` showed an IC50 in [1] of 1.04 µM.
In the case of `CC[C@H](C)[C@H](NC(=O)C1CCN(C(=O)OC(C)(C)C)CC1)C(=O)N1Cc2cc(OCC(=O)NO)ccc2C[C@H]1C(=O)Nc1ccc(OC)cc1`, the IC50 was 0.214 µM in test [4]; 0.164 µM in test [5]; 0.147 µM in [1]; 12.3 µM in [6]; 68.2 µM in test [7]; over 200 µM in test [8].
As to `CC[C@H](C)[C@H](NC(=O)[C@@H]1CCCN1)C(=O)N1Cc2cc(OCC(=O)NO)ccc2C[C@H]1C(=O)Nc1ccc(OC)cc1.Cl`, the IC50 in [4] came to 0.108 µM; in test [5], 0.191 µM; in test [1], 0.047 µM; in test [9], 69.8 µM; in test [6] it was 6.59 µM; in [7] it was 9.28 µM. This molecule also showed an IC50 in test [8] of over 200 µM.
Molecule `COc1ccc(NC(=O)[C@@H]2Cc3ccc(OCC(=O)NO)cc3CN2C(=O)[C@H](C)N)cc1` showed an IC50 in test [1] of 1.28 µM.
On the same count and under the same terms, under `COc1ccc(NC(=O)[C@@H]2Cc3ccc(OCC(=O)NO)cc3CN2C(=O)[C@@H](N)C(C)C)cc1` stands 1.02 µM; under `COc1ccc(NC(=O)[C@@H]2Cc3ccc(OCC(=O)NO)cc3CN2C(=O)[C@H](Cc2ccc(O)cc2)NC(=O)OC(C)(C)C)cc1`, 0.175 µM.
Same read-out and setting: under `O=C(COc1ccc2c(c1)CN(C(=O)CCc1ccccc1)[C@H](C(=O)Nc1ccccc1)C2)NO` stands 0.759 µM.
Regarding `CC[C@H](C)[C@H](NC(=O)[C@@H](NC(=O)OC(C)(C)C)C(C)C)C(=O)N1Cc2cc(OCC(=O)NO)ccc2C[C@H]1C(=O)Nc1ccc(OC)cc1`, the IC50 came to 0.128 µM in test [4]; 0.116 µM in [5]; 0.201 µM in test [1]; 2.78 µM in test [6]; 63.3 µM in test [7]; 167 µM in test [8].
In the case of `COc1ccc(NC(=O)[C@@H]2Cc3ccc(OCC(=O)NO)cc3CN2C(=O)[C@@H](N)CC(C)C)cc1`, the 50% inhibitory concentration (IC50) in test [1] was found to be 0.675 µM.
On to `CC[C@H](C)[C@H](NC(=O)[C@@H]1CCCN1C(=O)OC(C)(C)C)C(=O)N1Cc2cc(OCC(=O)NO)ccc2C[C@H]1C(=O)Nc1ccc(OC)cc1`, for which the IC50 in test [4] turned out to be 0.065 µM; in test [5] it was 0.141 µM; in test [1], 0.192 µM; in test [9], 76.8 µM; in [6], 2.32 µM; in test [7], 5.15 µM. The molecule further showed an IC50 in [8] of 184 µM.
In the case of `COc1ccc(NC(=O)[C@@H]2Cc3ccc(OCC(=O)NO)cc3CN2C(=O)c2ccccc2)cc1`, the IC50 is 0.164 µM in test [1], 3.05 µM in test [2] and 5.95 µM in test [3].
`COc1ccc(NC(=O)[C@@H]2Cc3ccc(OCC(=O)NO)cc3CN2C(=O)[C@@H]2CCCN2)cc1` had an IC50 in [1] of 0.481 µM.
Regarding `COc1ccc(NC(=O)[C@@H]2Cc3ccc(OCC(=O)NO)cc3CN2C(=O)CCCc2ccccc2)cc1`, the IC50 came out at 0.114 µM in test [1], 2.77 µM in test [2] and 3.58 µM in test [3].
